Activity calls are given as the source filed them. The calls are words filed in the database; no cut-off is given here.

Experimental findings from ChEMBL document CHEMBL1165998, “Antihyperglycemic effect of catalpol in streptozotocin-induced diabetic rats” (2010) are described below.

Assay [1] concerns Rattus norvegicus. The assay is described as follows: Antihyperglycemic effect in streptozotocin-induced diabetic Wistar rat assessed as reduction of plasma glucose level at 100 mg/kg, po relative to untreated control. More on the design: scale not given: the % may be the effect or the level left.
In assay [2] the test system is Rattus norvegicus. Nature of the assay: Antihyperglycemic effect in streptozotocin-induced diabetic Wistar rat assessed as reduction of plasma glucose level at 0.1 mg/kg, iv bolus after 30 mins. The assay is classed as functional, organism-based. More on the design: dose 0.1 mg/kg. Put shortly:
(§1)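 STZ (60 mg/kg) given to fasted rats; animals with plasma glucose of 20 mmol/L or more plus diabetic features were used two weeks later. Fasted rats got an i.v. bolus of catalpol in normal saline (0.01–0.15 mg/kg) or vehicle. Tail-vein blood was drawn under pentobarbital at 30 min. Glucose was read enzymatically in duplicate, and activity was calculated as [(Gi−Gt)/Gi]×100%. n=8 per group.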

Assay [3] has as its system Rattus norvegicus. The assay is described as follows: Antihyperglycemic effect in iv bolus dosed streptozotocin-induced diabetic Wistar rat assessed as reduction of plasma glucose level after 30 mins. It counts as functional, organism-based. Put shortly:
as §1

Assay [4] deals with Rattus norvegicus. The assay is described as follows: Antihyperglycemic effect in streptozotocin-induced diabetic Wistar rat assessed as reduction of plasma glucose level at 0.15 mg/kg, iv bolus after 30 mins. The arrangement: dose 0.15 mg/kg. The assay is classed as functional, organism-based. The method in brief:
as §1

For assay [5], the system named is Rattus norvegicus. The assay is described as follows: Antihyperglycemic effect in streptozotocin-induced diabetic Wistar rat assessed as reduction of plasma glucose level at 0.1 mg/kg, iv bolus after 30 mins relative to untreated control. The assay is classed as functional. More on the design: scale not given: the % may be the effect or the level left. Put shortly: as §1

Assay [6] concerns Rattus norvegicus. The assay is described as follows: Antihyperglycemic effect in streptozotocin-induced diabetic Wistar rat assessed as reduction of plasma glucose level at 0.01 mg/kg, iv bolus after 30 mins relative to untreated control. It counts as functional. More on the design: scale not given: the % may be the effect or the level left. Put shortly:
as §1

In the next assay the test system is Soleus muscle. Nature of the assay: Increase in uptake of 2-[1-14C]-deoxy-D-glucose in streptozotocin-induced diabetic Wistar rat isolated soleus muscle after 30 mins by beta counter. The assay is classed as functional, tissue-based. Put shortly: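 Soleus strips came from STZ-diabetic rats. They were preincubated 30 min in KRBB (pH 7.4, 37 °C, 1 mmol/L glucose, 1% BSA, 5% CO2/O2), then exposed 30 min to test agent (10-8–10-6 M). Next came 5 min with 2-[1-14C]-deoxy-D-glucose (1 µCi/mL). Tissue was digested in NaOH and counted by β-counter. Non-specific uptake with 20 µmol/L cytochalasin B was subtracted. n=8.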

A further assay concerns Hepatocyte. Nature of the assay: Increase in glycogen synthesis in streptozotocin-induced diabetic Wistar rat hepatocyte assessed as [U14C]glucose incorporation in to glycogen […] by ethanol precipitation assay. It counts as functional, cell-based. The method in brief: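 Hepatocytes from STZ-diabetic rats were isolated by collagenase perfusion (>90% viable by trypan blue). After 30 min preincubation in KRBB at 37 °C, they were incubated with [U-14C]-glucose (0.25 µCi/mL) plus test agent (10-8–10-6 M) for 1 h with shaking. Glycogen label was measured by ethanol precipitation and expressed as pmol/mg protein. n=8; compared against vehicle blanks.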

Assay [7] relates to Rattus norvegicus. Nature of the assay: Antihyperglycemic effect in normal Wistar rat assessed as attenuation of increase of plasma glucose level at 0.1 mg/kg, iv bolus measured 5 mins after intravenous glucose challenge test.
Assay [8] relates to Rattus norvegicus. The assay is described as follows: Antihyperglycemic effect in normal Wistar rat assessed as attenuation of increase of plasma glucose level at 0.1 mg/kg, iv bolus measured 20 mins after intravenous glucose challenge test.
The test system of assay [9] is Rattus norvegicus. Nature of the assay: Antihyperglycemic effect in normal Wistar rat assessed as attenuation of increase of plasma glucose level at 0.1 mg/kg, iv bolus measured 30 mins after intravenous glucose challenge test.

Regarding `CN(C)C(=N)NC(=N)N` [METFORMIN], the Activity with Rattus norvegicus [1] is on record as 32%.

Consider `OC[C@H]1O[C@@H](O[C@@H]2OC=C[C@H]3[C@H](O)[C@@H]4O[C@]4(CO)[C@@H]23)[C@H](O)[C@@H](O)[C@@H]1O` [CATALPOL], for which the outcome in the assay with Rattus norvegicus [2], in the assay with Rattus norvegicus [4], in the assay on Rattus norvegicus [7] and with Rattus norvegicus [8] was Active. In addition, the Activity entry is “Dose-dependent effect” in the assay with Rattus norvegicus [3]; 24.33% with Rattus norvegicus [5]; 8.53% in the assay with Rattus norvegicus [6]; “Dose-dependent effect” in the assay with Soleus muscle; “Dose-dependent effect” in the assay on Hepatocyte. For the same compound, the outcome in the assay with Rattus norvegicus [9] was inactive.
